Results from ChEMBL document CHEMBL1687827, “Profiling the Aspergillus fumigatus proteome in response to caspofungin” (2011).
Active and inactive are the calls of the source. The calls are words filed in the database; no cut-off is given here.

Columns and labels:
Aspergillus fumigatus [1] = experiment: Induction of change in allergen Asp F4 protein level in iTRAQ-116 labelled secreted fraction of drug-susceptible Aspergillus fumigatus KU80 delta-akuB at 0.12 ug/ml after 48 hrs in YPD medium by MS (MS/MS) analysis relative to control; format: functional
Summary of the method: (§1)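 Conidia at 1 × 10⁵/ml grown shaking at 37°C in YPD with or without 0.12 μg/ml caspofungin; mycelia filtered at 24 or 48 h. Secreted fraction taken from the filtrate; cell wall/plasma membrane pellet recovered after French-press lysis and a 5,000 × g spin. Proteins trypsin-digested and iTRAQ-labelled, drug vs no-drug channels at each time, then 2D LC-MS/MS. Protein ratio is the median of ratios from uniquely assigned peptides after median normalization.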

Aspergillus fumigatus [2] = experiment: Induction of change in ribosomal protein L26 gene expression in drug-susceptible Aspergillus fumigatus KU80 delta-akuB at 0.12 ug/ml after 24 hrs in YPD medium by microarray analysis relative to control; format: functional
Summary of the method: (§2)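 Mycelia grown from 1 × 10⁵ conidia/ml in YPD at 37°C, 225 rpm, with or without 0.12 μg/ml caspofungin. Total RNA extracted, DNase-treated; 2 μg labelled per TIGR SOP M007 for whole-genome array hybridization. Three independent experiments with dye flip (6 replicates); >2-fold change deemed significant.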

Aspergillus fumigatus [3] = experiment: Induction of change in carbonic anhydrase family gene expression in drug-susceptible Aspergillus fumigatus KU80 delta-akuB at 0.12 ug/ml after 24 hrs in YPD medium by microarray analysis relative to control; format: functional
Summary of the method: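 Mycelia grown in YPD ± 0.12 μg/ml caspofungin (1 × 10⁵ conidia/ml, 37°C, shaking) and harvested at 24 or 48 h. Total RNA extracted, DNase-treated and quality-checked; 2 μg labelled per TIGR SOP M007 and hybridized to whole-genome arrays. Three independent experiments with dye flip (6 replicates); drug vs untreated fold change.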

Aspergillus fumigatus [4] = experiment: Induction of change in stearic acid desaturase (SdeA), putative gene expression in drug-susceptible Aspergillus fumigatus KU80 delta-akuB at 0.12 ug/ml after 24 hrs in YPD medium by microarray analysis relative to control; format: functional; summary of the method: as §2
Aspergillus fumigatus [5] = experiment: Induction of change in cytosolic small ribosomal subunit S15, putative protein level in iTRAQ114 labelled cell wall fraction of drug-susceptible Aspergillus fumigatus KU80 delta-akuB at 0.12 ug/ml after 24 hrs in YPD medium by MS (MS/MS) analysis relative to control; format: functional; summary of the method: as §1
Aspergillus fumigatus [6] = experiment: Induction of change in Plasma membrane H-ATPase Pma1 protein level in iTRAQ114 labelled cell wall fraction of drug-resistant Aspergillus fumigatus EMFR-S678P at 0.12 ug/ml after 24 hrs in YPD medium by MS (MS/MS) analysis relative to control; format: functional
Summary of the method: (§3)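 Conidia at 1 × 10⁵/ml were grown at 37°C, shaking at 225 rpm, in YPD with or without 0.12 μg/ml caspofungin for 24 or 48 h. The culture filtrate was kept as the secreted fraction. Mycelia were lysed by French press in HEPES/glycerol/EDTA/PMSF/DTT buffer, and the 5,000 × g pellet was washed to give CW/PM. Proteins were reduced, alkylated and trypsin-digested at 37°C overnight, then iTRAQ-labelled and run by 2D LC-MS/MS. Ratios are the median of unique-peptide ratios, median-normalized, versus the no-drug control.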

Aspergillus fumigatus [7] = experiment: Antifungal activity against drug-susceptible Aspergillus fumigatus KU80 delta-akuB assessed as reduction in colony size at 0.12 ug/ml; format: functional, organism-based
Aspergillus fumigatus [8] = experiment: Induction of change in cytochrome b5, putative protein level in iTRAQ114 labelled secreted fraction of drug-resistant Aspergillus fumigatus EMFR-S678P at 0.12 ug/ml after 24 hrs in YPD medium by MS (MS/MS) analysis relative to control; format: functional; summary of the method: as §3
Aspergillus fumigatus [9] = experiment: Induction of change in allergen Asp F4 protein level in iTRAQ114 labelled secreted fraction of drug-resistant Aspergillus fumigatus EMFR-S678P at 0.12 ug/ml after 24 hrs in YPD medium by MS (MS/MS) analysis relative to control; format: functional, organism-based; summary of the method: as §3
Aspergillus fumigatus [10] = experiment: Induction of change in ThiJ/PfpI family protein level in iTRAQ-118 labelled cell wall fraction of drug-resistant Aspergillus fumigatus EMFR-S678P at 0.12 ug/ml after 24 hrs in YPD medium by MS (MS/MS) analysis relative to control; format: functional; summary of the method: as §3
Aspergillus fumigatus [11] = experiment: Induction of change in GNAT family acetyltransferase, putative protein level in iTRAQ-118 labelled cell wall fraction of drug-resistant Aspergillus fumigatus EMFR-S678P at 0.12 ug/ml after 24 hrs in YPD medium by MS (MS/MS) analysis relative to control; format: functional, organism-based; summary of the method: as §3
Aspergillus fumigatus [12] = experiment: Induction of change in glycine-rich RNA-binding protein, putative protein level in iTRAQ-118 labelled cell wall fraction of drug-resistant Aspergillus fumigatus EMFR-S678P at 0.12 ug/ml after 24 hrs in YPD medium by MS (MS/MS) analysis relative to control; format: functional; summary of the method: as §3
Aspergillus fumigatus [13] = experiment: Induction of change in glucosamine-fructose-6-phosphate aminotransferase protein level in iTRAQ-118 labelled cell wall fraction of drug-resistant Aspergillus fumigatus EMFR-S678P at 0.12 ug/ml after 48 hrs in YPD medium by MS (MS/MS) analysis relative to control; format: functional; summary of the method: as §3
Aspergillus fumigatus [14] = experiment: Induction of change in nascent polypeptide-associated complex (NAC) subunit, putative protein level in iTRAQ-116 labelled secreted fraction of drug-resistant Aspergillus fumigatus EMFR-S678P at 0.12 ug/ml after 48 hrs in YPD medium by MS (MS/MS) analysis relative to control; format: functional, organism-based; summary of the method: as §3
Aspergillus fumigatus [15] = experiment: Induction of change in antigenic mitochondrial protein HSP60, putative protein level in iTRAQ-116 labelled secreted fraction of drug-resistant Aspergillus fumigatus EMFR-S678P at 0.12 ug/ml after 48 hrs in YPD medium by MS (MS/MS) analysis relative to control; format: functional; summary of the method: as §3
Aspergillus fumigatus [16] = experiment: Induction of change in cobalamin-independent methionine synthase MetH/D protein level in iTRAQ-116 labelled secreted fraction of drug-resistant Aspergillus fumigatus EMFR-S678P at 0.12 ug/ml after 48 hrs in YPD medium by MS (MS/MS) analysis relative to control; format: functional; summary of the method: as §3
Aspergillus fumigatus [17] = experiment: Induction of change in Ribosomal protein S13p/S18e protein level in iTRAQ114 labelled cell wall fraction of drug-susceptible Aspergillus fumigatus KU80 delta-akuB at 0.12 ug/ml after 24 hrs in YPD medium by MS (MS/MS) analysis relative to control; format: functional; summary of the method: as §1
Aspergillus fumigatus [18] = experiment: Induction of change in pyruvate decarboxylase PdcA, putative protein level in iTRAQ-118 labelled cell wall fraction of drug-susceptible Aspergillus fumigatus KU80 delta-akuB at 0.12 ug/ml after 24 hrs in YPD medium by MS (MS/MS) analysis relative to control; format: functional
Summary of the method: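 Conidia (1 × 10⁵/ml) grown in YPD, 37°C, 225 rpm, ± 0.12 μg/ml caspofungin; filtrate taken as secreted fraction, French-press lysate 5,000 × g pellet as cell wall/plasma membrane. Trypsin digests 8-plex iTRAQ-labelled (drug-free channels as references), pooled, 2D-chromatography, MS/MS. Median-normalized; protein ratio = median of unique-peptide ratios, log2 normalized.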

CC[C@H](C)C[C@H](C)CCCCCCCCC(=O)N[C@H]1C[C@@H](O)[C@@H](NCCN)NC(=O)[C@@H]2[C@@H](O)CCN2C(=O)[C@H]([C@H](O)CCN)NC(=O)[C@H]([C@H](O)[C@@H](O)c2ccc(O)cc2)NC(=O)[C@@H]2C[C@@H](O)CN2C(=O)[C@H]([C@@H](C)O)NC1=O [CASPOFUNGIN]
fold change (FC) (Aspergillus fumigatus [1]): -7
fold change (FC) (Aspergillus fumigatus [2]): 5.3
fold change (FC) (Aspergillus fumigatus [3]): -6.5
fold change (FC) (Aspergillus fumigatus [4]): -4.6
fold change (FC) (Aspergillus fumigatus [5]): 1.9
fold change (FC) (Aspergillus fumigatus [6]): -1.15
Activity (Aspergillus fumigatus [7]): Active
fold change (FC) (Aspergillus fumigatus [8]): -1.32
Activity (Aspergillus fumigatus [9]): inactive
fold change (FC) (Aspergillus fumigatus [10]): 1.23
Activity (Aspergillus fumigatus [11]): inactive
fold change (FC) (Aspergillus fumigatus [12]): 1.52
fold change (FC) (Aspergillus fumigatus [13]): -1.07
Activity (Aspergillus fumigatus [14]): inactive
fold change (FC) (Aspergillus fumigatus [15]): -1.15
fold change (FC) (Aspergillus fumigatus [16]): -1.15
fold change (FC) (Aspergillus fumigatus [17]): 2.3
fold change (FC) (Aspergillus fumigatus [18]): -2.3
